Tests used:
[1] = target: Bifunctional dihydrofolate reductase-thymidylate synthase (Plasmodium falciparum K1, UniProt P13922); test: Inhibitory activity against double mutant dihydrofolate reductase (C59R+S108N DHFR)
[2] = target: Bifunctional dihydrofolate reductase-thymidylate synthase (Plasmodium falciparum K1) (UniProt P13922); test: Inhibitory activity against wild-type dihydrofolate reductase (S108N DHFR), relative to trimethoprim
Summary of the method: (§1)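 Wild-type and mutant P. falciparum DHFR expressed in E. coli BL21(DE3)pLysS. Ki calculated assuming inhibitors compete with substrate at the active site.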

[3] = target: Bifunctional dihydrofolate reductase-thymidylate synthase (Plasmodium falciparum K1) (UniProt P13922); test: Inhibitory activity against double mutant dihydrofolate reductase (C59R S108N DHFR), relative to trimethoprim; summary of the method: as §1
[4] = target: Bifunctional dihydrofolate reductase-thymidylate synthase (Plasmodium falciparum K1) (UniProt P13922); test: Inhibitory activity against quadruple mutant dihydrofolate reductase (N51I C59R S108N I164L DHFR), relative to trimethoprim; summary of the method: as §1
[5] = target: Bifunctional dihydrofolate reductase-thymidylate synthase (Plasmodium falciparum K1, UniProt P13922, C59R/I164L/N51I/S108N); test: Inhibitory activity against quadruple mutant dihydrofolate reductase (N51I C59R S108N I164L DHFR)
Chain of Bifunctional dihydrofolate reductase-thymidylate synthase (Plasmodium falciparum K1, UniProt P13922, C59R/I164L/N51I/S108N) (P13922 whole entry, looked up, stated change not applied): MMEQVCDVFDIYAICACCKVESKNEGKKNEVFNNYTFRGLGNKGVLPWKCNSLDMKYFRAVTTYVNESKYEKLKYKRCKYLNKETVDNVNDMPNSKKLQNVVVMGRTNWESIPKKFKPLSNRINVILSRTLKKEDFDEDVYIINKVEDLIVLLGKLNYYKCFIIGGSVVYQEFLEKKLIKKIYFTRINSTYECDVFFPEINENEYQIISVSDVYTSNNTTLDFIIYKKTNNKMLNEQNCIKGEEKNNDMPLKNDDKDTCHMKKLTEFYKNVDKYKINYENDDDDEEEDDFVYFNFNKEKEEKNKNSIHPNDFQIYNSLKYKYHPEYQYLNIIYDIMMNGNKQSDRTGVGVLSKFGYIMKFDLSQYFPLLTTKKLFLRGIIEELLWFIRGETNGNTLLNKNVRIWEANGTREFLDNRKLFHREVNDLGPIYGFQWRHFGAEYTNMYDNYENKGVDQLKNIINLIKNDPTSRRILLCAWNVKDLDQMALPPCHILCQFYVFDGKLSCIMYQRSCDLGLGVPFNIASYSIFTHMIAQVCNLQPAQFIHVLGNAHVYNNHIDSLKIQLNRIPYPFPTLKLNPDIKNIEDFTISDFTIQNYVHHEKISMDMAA

[6] = target: Bifunctional dihydrofolate reductase-thymidylate synthase (Plasmodium falciparum K1, UniProt P13922, C59R/I164L/S108N); test: Inhibitory activity against triple mutant dihydrofolate reductase (C59R S108N I164L DHFR)
Chain of Bifunctional dihydrofolate reductase-thymidylate synthase (Plasmodium falciparum K1, UniProt P13922, C59R/I164L/S108N) (P13922 whole entry, looked up, stated change not applied): as above

[7] = target: Bifunctional dihydrofolate reductase-thymidylate synthase (Plasmodium falciparum K1) (UniProt P13922); test: Inhibitory activity against triple mutant dihydrofolate reductase (C59R S108N I164L DHFR), relative to trimethoprim; summary of the method: as §1

Chain of Bifunctional dihydrofolate reductase-thymidylate synthase (Plasmodium falciparum K1) (P13922 whole entry, looked up): as the sequence (P13922 whole entry, looked up, stated change not applied) above
Chain of Bifunctional dihydrofolate reductase-thymidylate synthase (Plasmodium falciparum K1, UniProt P13922) (P13922 whole entry): as the sequence (P13922 whole entry, looked up, stated change not applied) above

Structure (SMILES) | Ki [1] [nM] | Relative activity [2] | Relative activity [3] | Relative activity [4] | Ki [5] [nM] | Ki [6] [nM] | Relative activity [7]
CCCOc1cc(Cc2cnc(N)nc2N)ccc1OC | 52.1 | 0.2 | 0.2 | 0.1 | 920 | 144 | 0.03
CCCCCCCOc1cc(Cc2cnc(N)nc2N)ccc1OC | 104 | 0.3 | 0.4 | 0.1 | 445 | 292 | 0.05
COc1ccc(Cc2cnc(N)nc2N)cc1OC [DIAVERIDINE] | 235 | 1.1 | 1 | 2.1 | 13900 | 2650 | 0.5
COc1cc(Cc2cnc(N)nc2N)ccc1OCc1cc(OC)c(OC)c(OC)c1 |  |  |  |  | 124 | 47.6 | 
COc1cc(Cc2cnc(N)nc2N)ccc1OCCCOc1ccccc1 | 37.1 | 0.19 | 0.15 | 0.09 | 606 | 257 | 0.05
Nc1ncc(Cc2ccc(OCCCc3ccccc3)cc2)c(N)n1 | 58.1 | 0.57 | 0.44 | 0.12 | 801 | 3040 | 0.54
CCCCCOc1ccc(Cc2cnc(N)nc2N)cc1OCC | 46.6 | 0.1 | 0.2 | 0.1 | 902 | 1160 | 0.2
CCCCOc1cc(Cc2cnc(N)nc2N)ccc1OC | 194 | 0.2 | 0.8 | 0.2 | 1030 | 772 | 0.1
CCOc1ccc(Cc2cnc(N)nc2N)cc1OC | 187 | 1.5 | 0.8 | 1.8 | 11800 | 3540 | 0.6
COc1ccc(Cc2cnc(N)nc2N)cc1OCc1ccccc1 | 143 | 0.7 | 0.6 | 0.2 | 1130 | 630 | 0.11
COc1cc(Cc2cnc(N)nc2N)ccc1OCCCOCCCOc1ccccc1 | 154 | 0.18 | 0.63 | 0.33 | 2190 | 425 | 0.07
Nc1ncc(Cc2ccc(OCCCOc3ccccc3)cc2)c(N)n1 | 170 | 0.63 | 0.7 | 0.34 | 2260 | 471 | 0.08
Nc1ncc(Cc2ccc(OCCCOCCCOc3ccccc3)cc2)c(N)n1 | 108 | 0.68 | 0.45 | 0.24 | 1590 | 264 | 0.05
CCCOc1ccc(Cc2cnc(N)nc2N)cc1 | 211 | 1.5 | 0.9 | 0.2 | 1520 | 1090 | 0.2
CCCCCCCOc1ccc(Cc2cnc(N)nc2N)cc1 | 196 | 1.7 | 0.8 | 0.2 | 1380 | 2210 | 0.4
CCOc1cc(Cc2cnc(N)nc2N)ccc1OCCCOc1ccccc1 | 47.7 | 0.06 | 0.2 | 0.12 | 770 | 166 | 0.03
CCc1nc(N)nc(N)c1Cc1ccc(OCc2ccccc2)c(OC)c1 | 60.1 | 0.3 | 0.25 | 0.11 | 732 | 3740 | 0.66
CCOc1cc(Cc2cnc(N)nc2N)ccc1OCCCc1ccccc1 | 10.6 | 0.1 | 0.08 | 0.08 | 525 | 374 | 0.06
COc1cc(Cc2cnc(N)nc2N)ccc1OCCCc1ccccc1 |  | 0.17 | 0.33 | 0.17 | 1120 | 3100 | 0.54
CCCOc1cc(Cc2c(N)nc(N)nc2CC)ccc1OCc1cc(OC)c(OC)c(OC)c1 | 48.7 | 0.17 | 0.2 | 0.1 | 693 | 154 | 0.03
CCCCCOc1cc(Cc2cnc(N)nc2N)ccc1OC | 134 | 0.2 | 0.5 | 0.1 | 444 | 253 | 0.04
COc1cc(Cc2c(C)nc(N)nc2N)ccc1OCc1ccccc1 | 89.5 | 0.3 | 0.4 | 0.01 | 93.4 | 66.3 | 0.01
CCOc1cc(Cc2cnc(N)nc2N)ccc1OCCCOCCCOc1ccccc1 | 46.9 | 0.22 | 0.19 | 0.14 | 937 | 314 | 0.06
COc1ccc(Cc2cnc(N)nc2N)cc1 | 464 | 2.3 | 1.9 | 3.1 | 20500 | 3960 | 0.7
CCCCCOc1ccc(Cc2cnc(N)nc2N)cc1 | 137 | 0.8 | 0.6 | 0.1 | 915 | 539 | 0.1

From ChEMBL document CHEMBL1148379 (J Med Chem, 2004)
